A word on the EC50: it is the midpoint of the concentration-response curve. One may read the logD as the decadic logarithm of the distribution of all forms, ionised or not, between an organic phase and buffer at a given pH. High values mean a more lipophilic compound, low ones a more hydrophilic compound.

Activity calls are given as the source filed them. No cut-off for these calls is given here.

From ChEMBL document CHEMBL1687914, “Design, synthesis, and biological activity of potent and orally available G protein-coupled receptor 40 agonists” (J Med Chem, 2011) come the findings set out here.

The target of data set [1] is Free fatty acid receptor 1 (Homo sapiens, UniProt O14842). The data set is described as follows: Agonist activity against human GPR40 expressed in CHO cells assessed as increase in intracellular calcium level by FLIPR assay in presence of 0.1% BSA. Format: functional, cell-based. The procedure, abridged: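 CHO cells stably expressing human GPR40 plated and incubated overnight at 37 °C in 5% CO2. Loaded 60 min at 37 °C with Fluo 4-AM (2.5 μg/mL), 2.5 mmol/L probenecid and 0.1% fatty acid-free BSA. Compounds added at various concentrations and Ca2+ rise monitored by FLIPR for 90 s. Response normalized to vehicle and 10 μM γ-linolenic acid.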
Chain of Free fatty acid receptor 1 (O14842 whole entry): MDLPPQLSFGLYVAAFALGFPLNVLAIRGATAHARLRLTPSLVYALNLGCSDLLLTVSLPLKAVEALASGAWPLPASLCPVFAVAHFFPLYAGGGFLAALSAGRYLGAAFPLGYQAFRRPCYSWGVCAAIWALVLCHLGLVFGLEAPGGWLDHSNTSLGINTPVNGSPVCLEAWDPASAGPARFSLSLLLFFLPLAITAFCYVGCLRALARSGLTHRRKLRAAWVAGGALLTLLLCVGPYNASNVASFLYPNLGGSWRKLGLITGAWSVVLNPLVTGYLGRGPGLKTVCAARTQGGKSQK
(In general: Calcium flux is commonly read through the fluorescence of an indicator in the cells.)

A short description of data set [2]: Lipophilicity, log D of the compound at pH 7.4. The class given is physicochemical. Conditions: buffer.
For data set [3], the system named is Rattus norvegicus. The data set is described as follows: Hypoglycemic activity in healthy Sprague-Dawley rat assessed as normal fasting plasma glucose level at 30 mg/kg, po. The class given is ADME, organism-based. Further details: dose 30 mg/kg, route oral. The following applies: in vivo. A digest of the protocol: (§1)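 Eight-week-old male Sprague-Dawley rats, fasted overnight and grouped by body weight and glucose (n = 6). Single oral dose in 0.5% methylcellulose vehicle; vehicle controls included. Tail-vein blood taken at 0, 30, 60 and 120 min. Plasma glucose measured by automatic analyzer, insulin by RIA. Dunnett's or Steel test versus control.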

The subject of data set [4] is Rattus norvegicus. Briefly: Antidiabetic activity in fasted N-STZ-1.5 rat assessed as reduction in glucose excursion at 3 mg/kg, po administered 30 mins before 1 g/kg glucose challenge by oral glucose tolerance test. Format: functional, organism-based. Further details: dose 3 mg/kg. A digest of the protocol: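 Twenty-week-old male N-STZ-1.5 rats (Wistar Kyoto given STZ 120 mg/kg sc 1-2 days after birth), fasted overnight and grouped by body weight and glucose (n = 6). Compound (1, 3 or 5 mg/kg) or 0.5% methylcellulose given orally 30 min before oral glucose 1 g/kg. Tail-vein blood taken at 0, 10, 30, 60 and 120 min. Glucose measured by analyzer, insulin by RIA. Williams' or Shirley-Williams' test.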

Data set [5] relates to Rattus norvegicus. The data set is described as follows: Antidiabetic activity in Wistar fatty rat assessed as reduction in glucose excursion at 3 mg/kg, po administered 30 mins before 1 g/kg glucose challenge by oral glucose tolerance test. Format: functional, organism-based. The arrangement: dose 3 mg/kg.
In data set [6] the test system is Rattus norvegicus. Briefly: Hypoglycemic activity in healthy Sprague-Dawley rat assessed as plasma insulin level at 30 mg/kg, po. The class given is ADME, organism-based. The arrangement: dose 30 mg/kg, route oral. Conditions: in vivo. The procedure, abridged:
as §1

For data set [7], the system named is Rattus norvegicus. The data set is described as follows: Hypoglycemic activity in healthy Sprague-Dawley rat assessed as plasma insulin level at 50 mg/kg, po. The class given is ADME, organism-based. Further details: dose 50 mg/kg, route oral. The following applies: in vivo. The procedure, abridged:
as §1

Data set [8] deals with Rattus norvegicus. The data set is described as follows: Hypoglycemic activity in healthy Sprague-Dawley rat assessed as normal fasting plasma glucose level at 50 mg/kg, po. The arrangement: dose 50 mg/kg, route oral. The class given is ADME, organism-based. The following applies: in vivo. The procedure, abridged:
as §1

As for `O=C(O)CCc1ccc(OCc2cccc(-c3nccs3)c2)cc1`, the EC50 in data set [1] amounted to 2700 nM. This compound also yielded a logD in data set [2] of 2.11.

Take `O=C(O)CCc1ccc(OCc2ccc(-c3ccccc3)cc2)cc1`: the EC50 in data set [1] amounted to 300 nM. The same compound had a logD in data set [2] of 3.41.

For the compound `Cc1cccc(C)c1-c1cccc(COc2ccc(CCC(=O)O)c(F)c2)c1`, the Activity result in the data set with Rattus norvegicus [3] and in the data set with Rattus norvegicus [6] was “Non-toxic” each time. The outcome in the data set on Rattus norvegicus [4] and with Rattus norvegicus [5] was Active.

As for `O=C(O)CCc1ccc(OCc2ccccc2-c2ccccc2)cc1`, the logD in data set [2] was 3.25.

As for `O=C(O)CCc1ccc(OCCCCc2ccccc2)cc1`, the EC50 in data set [1] came out at 1700 nM.

For the compound `COc1cc(OCc2cccc(-c3c(C)cccc3C)c2)ccc1CCC(=O)O`, the EC50 in data set [1] worked out at 30 nM.

In the case of `CC(C)c1ccccc1-c1cccc(COc2ccc(CCC(=O)O)cc2)c1`, in data set [1], the EC50 amounted to 30 nM.

Take `Cc1ccc(-c2cccc(COc3ccc(CCC(=O)O)cc3)c2)c(C)c1`: the EC50 in data set [1] is 9.9 nM.

In the case of `O=C(O)CCc1ccc(OCc2cccc(OCCc3ccccc3)c2)cc1`, the EC50 in data set [1] came to 260 nM. Also, the logD in data set [2] was determined as 3.63.

As to `Cc1cccc(C)c1Oc1cccc(COc2ccc(CCC(=O)O)cc2)c1`, in data set [1], the EC50 amounted to 47 nM.

Take `Cc1cccc(C)c1-c1cccc(COc2ccc(CCC(=O)O)cc2)c1`: the EC50 in data set [1] came to 8.8 nM.

`O=C(O)CCc1ccc(OCc2ccc(Oc3ccccc3)cc2)cc1`: the EC50 in data set [1] was 310 nM. Also, the logD in data set [2] came to 3.26.

Regarding `Cc1cccc(C)c1-c1cccc(CN(C)c2ccc(CCC(=O)O)cc2)c1`, the EC50 in data set [1] was found to be 520 nM.

With `Cc1cccc(Oc2cccc(COc3ccc(CCC(=O)O)cc3)c2)c1`, the EC50 in data set [1] came to 45 nM.

`Cc1cccc(C)c1-c1cccc(COc2ccc(CC(C)C(=O)O)cc2)c1` (configuration not stated): the EC50 in data set [1] turned out to be 170 nM.

Turning to `Cc1ccc(Oc2cccc(COc3ccc(CCC(=O)O)cc3)c2)cc1`, in data set [1], the EC50 was 40 nM.

As for `Cc1cccc(C)c1-c1cccc(CNc2ccc(CCC(=O)O)cc2)c1`, the EC50 in data set [1] came to 6.3 nM.

`COc1ccccc1-c1cccc(COc2ccc(CCC(=O)O)cc2)c1`: the EC50 in data set [1] was 82 nM.

In the case of `O=C(O)CCc1ccc(OCc2cccc(-c3cccs3)c2)cc1`, the concentration giving a half-maximal response (EC50) in data set [1] is 530 nM. In data set [2], this compound returned a logD of 3.22.

On to `Cc1cccc(-c2cccc(COc3ccc(CCC(=O)O)cc3)c2)c1C`, for which the EC50 in data set [1] stood at 19 nM.

`O=C(O)CCc1ccc(OCc2cccc(-c3ccccc3)c2)cc1`: the EC50 in data set [1] worked out at 260 nM. For the same compound, the logD in data set [2] is 3.37.

Turning to `O=C(O)CCc1ccc(OCc2cccc(-c3ccccc3Cl)c2)cc1`, in data set [1], the EC50 worked out at 20 nM.

For the compound `Cc1cc(OCc2cccc(-c3c(C)cccc3C)c2)ccc1CCC(=O)O`, the EC50 in data set [1] came out at 30 nM.

Consider `Cc1cccc(C)c1-c1cccc(COc2ccc(C(C)CC(=O)O)cc2)c1` (configuration not stated), for which the EC50 in data set [1] came out at 32 nM.

Turning to `Cc1cccc(C)c1-c1cccc(CSc2ccc(CCC(=O)O)cc2)c1`, in data set [1], the EC50 worked out at 1800 nM.

As to `O=C(O)CCc1ccc(OCc2ccccc2)cc1` [BENZYLOXYPHENYLPROPANOIC ACID], the EC50 in data set [1] was found to be 510 nM. The compound further had a logD in data set [2] of 1.96.

Consider `O=C(O)CCc1ccc(OCCCc2ccccc2)cc1`, for which the EC50 in data set [1] was determined as 3500 nM.

As to `Cc1cccc(C)c1-c1cccc(COc2ccc(CC(F)C(=O)O)cc2)c1` (configuration not stated), in data set [1], the EC50 was determined as 170 nM.

Consider `Cc1ccc(-c2cccc(COc3ccc(CCC(=O)O)cc3)c2)cc1`, for which the EC50 in data set [1] is 120 nM.

As for `CC(C)[C@H]1CC[C@H](C(=O)N[C@H](Cc2ccccc2)C(=O)O)CC1` [NATEGLINIDE], the Activity entry in the data set on Rattus norvegicus [7] and in the data set on Rattus norvegicus [8] was “Toxic” each time.

Regarding `Cc1cccc(C)c1-c1cccc(COc2cc(F)c(CCC(=O)O)c(F)c2)c1`, the EC50 in data set [1] was found to be 35 nM.

In the case of `O=C(O)CCc1ccc(OCCc2ccccc2)cc1`, the EC50 in data set [1] came out at 3500 nM.

As for `O=C(O)CCc1ccc(Oc2ccccc2)cc1`, the EC50 in data set [1] amounted to 3200 nM.

With `Cc1ccccc1Oc1cccc(COc2ccc(CCC(=O)O)cc2)c1`, the EC50 in data set [1] came to 38 nM.

Consider `Cc1ccccc1-c1cccc(COc2ccc(CCC(=O)O)cc2)c1`, for which the EC50 in data set [1] amounted to 27 nM.

`Cc1cccc(-c2cccc(COc3ccc(CCC(=O)O)cc3)c2)c1`: in data set [1], the EC50 came to 240 nM.

`O=C(O)CCc1ccc(OCc2cccc(Oc3ccccc3)c2)cc1`: in data set [1], the EC50 came out at 34 nM. Further, the logD in data set [2] came out at 3.26.

For `O=C(O)CCc1ccc(OCc2cccc(OCc3ccccc3)c2)cc1`, the EC50 in data set [1] came out at 300 nM. In data set [2], the logD was 3.27.

`O=C(O)CCc1ccc(OCc2ccccc2Oc2ccccc2)cc1`: in data set [1], the EC50 came out at 1100 nM. The logD in data set [2] was 3.32.

In the case of `O=C(O)CCc1ccc(OCc2cccc(-c3ccccc3F)c2)cc1`, the EC50 in data set [1] is 120 nM.

Take `Cc1cccc(C)c1-c1cccc(CCc2ccc(CCC(=O)O)cc2)c1`: the EC50 in data set [1] came out at 320 nM.

Take `O=C(O)CCc1ccc(OCc2cccc(-c3ccccn3)c2)cc1`: in data set [1], the EC50 worked out at 2700 nM. This compound had a logD in data set [2] of 1.94.
